From ChEMBL document CHEMBL4689842, “EUbOPEN Chemogenomics Library wave 1” (2021)

Test system: HEK-293T
Experiment: Multiplex assay against HEK293T;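 for Population Tubulin-Different-Phenotype (%): share of the cells with healthy nuclei that show this phenotype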
Assay type: toxicity, cell-based
Conditions: human
In short: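 Per cents of healthy-nucleus cells form the tubulin, mitochondrial-mass and membrane-permeability phenotype values. Live cells were stained at seeding with Hoechst33342, BioTracker Green Microtubule Cytoskeleton Dye, MitoTracker Red and Annexin V Alexa Fluor 680. After compound addition they were imaged on a CQ1 microscope at 37°C and 5% CO2, and CellPathfinder machine-learning gating split them into Hoechst high-intensity objects or normal cells, normal cells into healthy, pyknosed or fragmented nuclei, and pyknosed cells into mitotic or apoptotic.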

[1] = 12 h, 1 µM, compound concentration 1 uM, replicate 1
[2] = 12 h, 1 µM, compound concentration 1 uM, replicate 2
[3] = 12 h, 10 µM, compound concentration 10 uM, replicate 1
[4] = 12 h, 10 µM, compound concentration 10 uM, replicate 2
[5] = 24 h, 1 µM, compound concentration 1 uM, replicate 1
[6] = 24 h, 1 µM, compound concentration 1 uM, replicate 2
[7] = 24 h, 10 µM, compound concentration 10 uM, replicate 1
[8] = 24 h, 10 µM, compound concentration 10 uM, replicate 2
[9] = 48 h, 1 µM, compound concentration 1 uM, replicate 1
[10] = 48 h, 1 µM, compound concentration 1 uM, replicate 2
[11] = 48 h, 10 µM, compound concentration 10 uM, replicate 1
[12] = 48 h, 10 µM, compound concentration 10 uM, replicate 2

CCc1ccc(OCc2ccccc2C(=O)Nc2ccc3nc(C)cc(N)c3c2)cc1.Cl
Population Apoptotic (%) [1]: 84%
Population Fragmented Nuclei (%) [1]: 28%
Population Healthy Nuclei (%) [1]: 7%
Population Hoechst High Intensity Objects (%) [1]: 18%
Population Membrane Permeable-Phenotype (%) [1]: 33%
Population Mitochondria Different-Phenotype (%) [1]: 100%
Population Mitotic Cells (%) [1]: 15%
Population Normal (%) [1]: 81%
Population Pyknosed Nuclei (%) [1]: 64%
Population Tubulin-Different-Phenotype (%) [1]: 66%
Total Cell Count [1]: 156
Population Apoptotic (%) [2]: 73%
Population Fragmented Nuclei (%) [2]: 8%
Population Healthy Nuclei (%) [2]: 12%
Population Hoechst High Intensity Objects (%) [2]: 14%
Population Membrane Permeable-Phenotype (%) [2]: 0%
Population Mitochondria Different-Phenotype (%) [2]: 93%
Population Mitotic Cells (%) [2]: 26%
Population Normal (%) [2]: 85%
Population Pyknosed Nuclei (%) [2]: 79%
Population Tubulin-Different-Phenotype (%) [2]: 73%
Total Cell Count [2]: 146
Population Apoptotic (%) [3]: 50%
Population Fragmented Nuclei (%) [3]: 19%
Population Healthy Nuclei (%) [3]: 0%
Population Hoechst High Intensity Objects (%) [3]: 24%
Population Membrane Permeable-Phenotype (%) [3]: 0%
Population Mitochondria Different-Phenotype (%) [3]: 0%
Population Mitotic Cells (%) [3]: 50%
Population Normal (%) [3]: 75%
Population Pyknosed Nuclei (%) [3]: 80%
Population Tubulin-Different-Phenotype (%) [3]: 0%
Total Cell Count [3]: 144
Population Apoptotic (%) [4]: 62%
Population Fragmented Nuclei (%) [4]: 18%
Population Healthy Nuclei (%) [4]: 30%
Population Hoechst High Intensity Objects (%) [4]: 35%
Population Membrane Permeable-Phenotype (%) [4]: 11%
Population Mitochondria Different-Phenotype (%) [4]: 8%
Population Mitotic Cells (%) [4]: 37%
Population Normal (%) [4]: 64%
Population Pyknosed Nuclei (%) [4]: 51%
Population Tubulin-Different-Phenotype (%) [4]: 41%
Total Cell Count [4]: 175
Population Apoptotic (%) [5]: 85%
Population Fragmented Nuclei (%) [5]: 18%
Population Hoechst High Intensity Objects (%) [5]: 19%
Population Mitochondria Different-Phenotype (%) [5]: 90%
Population Mitotic Cells (%) [5]: 14%
Population Normal (%) [5]: 80%
Population Pyknosed Nuclei (%) [5]: 72%
Population Tubulin-Different-Phenotype (%) [5]: 81%
Total Cell Count [5]: 152
Population Apoptotic (%) [6]: 80%
Population Fragmented Nuclei (%) [6]: 10%
Population Healthy Nuclei (%) [6]: 9%
Population Hoechst High Intensity Objects (%) [6]: 15%
Population Membrane Permeable-Phenotype (%) [6]: 0%
Population Mitochondria Different-Phenotype (%) [6]: 100%
Population Mitotic Cells (%) [6]: 20%
Population Normal (%) [6]: 84%
Population Pyknosed Nuclei (%) [6]: 79%
Population Tubulin-Different-Phenotype (%) [6]: 100%
Total Cell Count [6]: 141
Population Apoptotic (%) [7]: 44%
Population Fragmented Nuclei (%) [7]: 20%
Population Healthy Nuclei (%) [7]: 0%
Population Hoechst High Intensity Objects (%) [7]: 22%
Population Membrane Permeable-Phenotype (%) [7]: 0%
Population Mitochondria Different-Phenotype (%) [7]: 100%
Population Mitotic Cells (%) [7]: 55%
Population Normal (%) [7]: 77%
Population Pyknosed Nuclei (%) [7]: 79%
Total Cell Count [7]: 135
Population Apoptotic (%) [8]: 42%
Population Fragmented Nuclei (%) [8]: 28%
Population Healthy Nuclei (%) [8]: 21%
Population Hoechst High Intensity Objects (%) [8]: 26%
Population Membrane Permeable-Phenotype (%) [8]: 18%
Population Mitochondria Different-Phenotype (%) [8]: 18%
Population Mitotic Cells (%) [8]: 57%
Population Normal (%) [8]: 73%
Population Pyknosed Nuclei (%) [8]: 50%
Population Tubulin-Different-Phenotype (%) [8]: 100%
Total Cell Count [8]: 103
Population Apoptotic (%) [9]: 85%
Population Fragmented Nuclei (%) [9]: 26%
Population Healthy Nuclei (%) [9]: 2%
Population Hoechst High Intensity Objects (%) [9]: 22%
Population Mitochondria Different-Phenotype (%) [9]: 66%
Population Mitotic Cells (%) [9]: 14%
Population Normal (%) [9]: 77%
Population Pyknosed Nuclei (%) [9]: 70%
Population Tubulin-Different-Phenotype (%) [9]: 66%
Total Cell Count [9]: 155
Population Apoptotic (%) [10]: 92%
Population Fragmented Nuclei (%) [10]: 14%
Population Healthy Nuclei (%) [10]: 11%
Population Hoechst High Intensity Objects (%) [10]: 11%
Population Membrane Permeable-Phenotype (%) [10]: 0%
Population Mitochondria Different-Phenotype (%) [10]: 84%
Population Mitotic Cells (%) [10]: 7%
Population Normal (%) [10]: 88%
Population Pyknosed Nuclei (%) [10]: 73%
Population Tubulin-Different-Phenotype (%) [10]: 84%
Total Cell Count [10]: 124
Population Apoptotic (%) [11]: 49%
Population Fragmented Nuclei (%) [11]: 20%
Population Healthy Nuclei (%) [11]: 0%
Population Hoechst High Intensity Objects (%) [11]: 22%
Population Membrane Permeable-Phenotype (%) [11]: 0%
Population Mitochondria Different-Phenotype (%) [11]: 0%
Population Mitotic Cells (%) [11]: 50%
Population Normal (%) [11]: 77%
Population Pyknosed Nuclei (%) [11]: 79%
Population Tubulin-Different-Phenotype (%) [11]: 0%
Total Cell Count [11]: 132
Population Apoptotic (%) [12]: 33%
Population Fragmented Nuclei (%) [12]: 31%
Population Healthy Nuclei (%) [12]: 50%
Population Hoechst High Intensity Objects (%) [12]: 40%
Population Membrane Permeable-Phenotype (%) [12]: 13%
Population Mitochondria Different-Phenotype (%) [12]: 28%
Population Mitotic Cells (%) [12]: 66%
Population Normal (%) [12]: 59%
Population Pyknosed Nuclei (%) [12]: 17%
Population Tubulin-Different-Phenotype (%) [12]: 64%
Total Cell Count [12]: 176
